ABHD4 inh = ABHD4 inhibitors, primary screen, biochemical, fluorescence polarization, mouse; (Lyso)-N-acylphosphatidylethanolamine lipase (Mus musculus), Q8VD66; purified mABHD4, FP-Rh probe fluorescence polarization; inhibition, % at 8.92 µM; 370,000 tested, 0.54% active;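 active means inhibition exceeding the mean over every tested compound plus 3 SD, cut at about 30% in these data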;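 further: 0% = plate median of compound wells and 100% = S159A mutant with DMSO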
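Test system: mABHD4 protein | Buffer or medium: HEPES pH 7.0 buffer, 150 mM NaCl, 0.01% Pluronic F-127 | Probe or stimulus: FP-Rh fluorescent activity-based probe, added after compound pre-incubation | Timing: Pre-incubation 45 min, probe exposure 60 min, at 25 °C | Technique: Fluorescence polarization, excitation 525 nm, emission 598 nm, BODIPY TMR filters | Repeats: Single well per compound (singlicate)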
TCR-CD3 inh = inhibitors of human TCR-CD3 interaction, primary screen, biochemical, fluorescence, TAMRA-labeled TCR probe. T-cell receptor (TCR). AID 651800, 2012. 360,000 tested, 0.37% active. inhibition, % at 9.4 µM;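 further: recombinant mutant TCR 2C K166C tagged with TAMRA read by polarization; 0% = receptor in buffer alone and 100% = receptor with positive control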
pPAFAH FP inh = pPAFAH enzyme inhibitors, primary screen, biochemical, fluorescence polarization, human | recombinant pPAFAH, FP-rhodamine probe fluorescence polarization | inhibition, % at 3.39 µM | 330,000 tested, 1.5% active | AID 463082, 2010;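 active means inhibition above the mean inhibition across the screen plus 3 SD, cut at about 25% in these data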;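 further: inhibitors block binding of the rhodamine activity-based probe so polarization drops; 0% = enzyme with DMSO and 100% = wells lacking pPAFAH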
HTRA1 inhibitor = HTRA1 serine protease inhibitors, primary screen, biochemical, fluorescence polarization, HTS | recombinant HTRA1, FP-rhodamine activity-based probe | inhibition, % at 5.96 µM | 340,000 tested, 0.5% active | AID 504803, 2011; in the data active means inhibition above about 36%;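 further: 0% = enzyme with DMSO and 100% = wells lacking enzyme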
SIAE primary = human SIAE inhibitors, primary screen, biochemical, fluorescence polarization, FP-Rh probe, 1536-well HTS | Sialate O-acetylesterase (Homo sapiens), Q9HAT2 | SIAE FP-Rh probe binding | inhibition, % at 9.66 µM | 370,000 tested, 0.69% active | AID 1053197, 2014;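 active means inhibition above a cutoff: mean of compounds within the control limits plus 3 SD of those, cut at about 17% in these data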;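 further: 0% = plate median of compound wells and 100% = probe without SIAE protein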
Target sequence (Q9HAT2 whole entry, looked up): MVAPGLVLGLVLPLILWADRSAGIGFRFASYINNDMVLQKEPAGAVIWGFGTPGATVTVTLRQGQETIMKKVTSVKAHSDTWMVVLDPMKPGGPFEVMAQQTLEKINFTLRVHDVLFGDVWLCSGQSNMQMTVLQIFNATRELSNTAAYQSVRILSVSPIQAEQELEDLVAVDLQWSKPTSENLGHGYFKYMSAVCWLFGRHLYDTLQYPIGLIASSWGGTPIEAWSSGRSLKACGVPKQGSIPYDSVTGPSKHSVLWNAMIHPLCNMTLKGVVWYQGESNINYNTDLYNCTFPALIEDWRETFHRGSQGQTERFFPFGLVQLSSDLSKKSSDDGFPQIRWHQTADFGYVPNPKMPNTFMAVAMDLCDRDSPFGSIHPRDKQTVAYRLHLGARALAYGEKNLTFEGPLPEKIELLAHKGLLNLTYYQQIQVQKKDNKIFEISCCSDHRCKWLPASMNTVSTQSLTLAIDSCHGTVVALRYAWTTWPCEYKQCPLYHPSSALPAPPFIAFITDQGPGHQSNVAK
pPAFAH confirm = pPAFAH (PLA2G7) enzyme inhibitors, confirmation, biochemical, fluorescence polarization, human; inhibition, % at 3.39 µM; recombinant pPAFAH, FP-Rh probe fluorescence polarization; 2,300 tested, 72% active; shares compounds with pPAFAH FP inh; AID 463230, 2010;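 active means mean inhibition of the triplicate above the hit cutoff set for the earlier primary screen, cut at about 25% in these data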;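 further: 0% = enzyme with DMSO and 100% = wells lacking pPAFAH enzyme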
HTRA1 inh conf = HTRA1 protease inhibitors, retest, confirmation, biochemical, fluorescence polarization; recombinant HTRA1, FP-rhodamine activity-based probe; 1,600 tested, 66% active; AID 540248, 2011; inhibition, % at 5.96 µM; shares compounds with HTRA1 inhibitor;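 active means mean inhibition over three repeats above a set limit taken from the earlier primary screen, cut at about 37% in these data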;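 further: 0% = HTRA1 with DMSO and 100% = wells lacking HTRA1; inhibitors block probe binding so polarization drops and inhibition rises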
BSA probe FL = compounds interfering with TAMRA-BSA probe, counter-screen for TCR-CD3 interaction inhibitor project, biochemical, fluorescence, TAMRA-labeled BSA; shares compounds with TCR-CD3 inh; TAMRA-labeled BSA probe fluorescence counterscreen; 1,200 tested, 10% active; inhibition, % at 9.4 µM; in the data active means inhibition above about 23%;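 further: 0% = buffer low control and 100% = reference high control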
TCR-CD3 inh conf = TCR-CD3 interaction inhibitors, retest, confirmation, biochemical, fluorescence, TAMRA-labeled TCR probe; inhibition, % at 9.4 µM; 1,200 tested, 48% active; AID 652036, 2013; TAMRA-labeled TCR probe fluorescence binding assay; shares compounds with TCR-CD3 inh
mABHD4 conf = ABHD4 inhibitors, retest, confirmation, biochemical, fluorescence polarization, mouse. shares compounds with ABHD4 inh. purified mABHD4, FP-Rh probe fluorescence polarization. inhibition, % at 8.92 µM. 1,800 tested, 55% active. AID 720658, 2013;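 active means mean inhibition across replicates above the hit cutoff set in the primary screen, cut at about 30% in these data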;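 further: 0% = wild-type ABHD4 with DMSO and 100% = catalytically dead S159A mutant with DMSO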
Starred values were filed as active, the others as inactive; . = not tested or not shown. Hits are enriched below; roughly 2.3% of the tested compounds scored in any of these assays. Unless noted, no stated cut-off is given here; in the data, active means inhibition above about 19%; inactive means the rest.

SMILES | ABHD4 inh | TCR-CD3 inh | pPAFAH FP inh | HTRA1 inhibitor | SIAE primary | pPAFAH confirm | mABHD4 conf | others
O=C(OCC#CCSc1nnc(-c2cccc3ccccc23)o1)c1ccc(OC(F)F)cc1 | -21.7 | . | . | . | 1.3 | . | .
COc1ccc(NC(=O)CSc2nnc(-c3n[nH]c4c3CCC4)n2N)cc1 | 6.3 | . | . | . | 2.7 | . | .
NS(=O)(=O)c1ccc(-c2ccc(C=C3C(=O)c4ccccc4C3=O)o2)cc1 | 7.0 | -3.6 | 6.4 | -1.6 | -1.5 | . | .
CC(C)[C@H](NC(=O)c1ccccc1)C(=O)N1CCC[C@H]1C(=O)NCc1ccccc1 | -2.9 | -3.3 | . | . | 1.0 | . | .
Cn1c(=O)c(=O)n(C)c2cc(S(=O)(=O)N3CCN(CCO)CC3)ccc21 | 1.2 | . | . | . | 2.2 | . | .
CC(C)NC(=O)Nc1nnc([C@H]2C[C@H](O)[C@@H](CO)O2)s1 | 5.1 | -3.4 | . | . | 4.5 | . | .
O=C(O)c1ccc2c(c1)C(=O)/C(=C\c1ccco1)C2=O | 30.1* | 3.0 | 53.8* | 9.8 | -6.4 | 18.2 | 27.6
Cc1c(NC(=S)N/N=C/c2cc([N+](=O)[O-])ccc2O)c(=O)n(-c2ccccc2)n1C | 27.4 | 31.7* | 47.2* | 31.3 | 11.7 | 16.8 | . | BSA probe FL=-4.8;TCR-CD3 inh conf=30.9*
O=[N+]([O-])c1cc(-c2ccc(/C=N/c3nc4ccccn4c3-c3ccco3)o2)ccc1Cl | 45.6* | 4.0 | 34.6* | 36.7* | 16.3 | 14.2 | 16.1 | HTRA1 inh conf=45.6*
C/C(=N\NC(=O)c1cccc(S(=O)(=O)Nc2ccc(C)cc2C)c1)c1ccncc1 | -8.5 | -1.7 | . | -7.4 | 2.6 | . | .
C/C(=N\NC(=O)c1ccc(N)cc1)C1CC1 | 0.2 | 9.2 | 5.5 | 5.0 | 4.5 | . | .
O=C(CN1C(=O)NC2(CCCCC2)C1=O)N1CCN(S(=O)(=O)c2cccc(F)c2)CC1 | -6.3 | 2.0 | 4.9 | -2.2 | 3.6 | . | .
Cc1nc2ccccc2c(=O)n1/N=C/c1ccc(O)c(O)c1O | 44.3* | 40.8* | 86.8* | 49.0* | 12.5 | 46.7* | 27.3 | HTRA1 inh conf=55.5*;BSA probe FL=-10.5;TCR-CD3 inh conf=24.9*
O=C(N/N=C/c1cc([N+](=O)[O-])ccc1O)c1cccc2cc[nH]c12 | 8.3 | 20.0* | 60.8* | 21.9 | 4.9 | 51.8* | . | BSA probe FL=-8.1;TCR-CD3 inh conf=18.7
COC(=O)[C@]12C[C@H](CC(=O)N3CCC(c4ccccc4)CC3)C(=O)N(CCc3ccc(OC)c(OC)c3)C1=C[C@H](C1CCCC1)O[C@@H]2C | -3.5 | . | . | . | 4.5 | . | .
Cc1nc(C/C(=N\N)c2ccc(O)cc2O)cs1 | 8.0 | 1.5 | 6.0 | 2.1 | -3.0 | . | .
Cc1ccc(NS(=O)(=O)c2ccc(Cl)c(N=Nc3c(O)[nH]c(=O)[nH]c3=O)c2)cc1Cl | 31.0* | -0.5 | 88.8* | 0.8 | 5.4 | 89.4* | 48.3*
Cc1ccc(NC(=O)CSc2nnc(-c3ccco3)c(-c3ccco3)n2)cc1 | 41.1* | 7.5 | 47.6* | 31.3 | 5.7 | 29.1* | 35.9*
COc1ccc(Cl)cc1C(=O)NN=C1CCCC1 | -3.4 | -6.0 | 3.1 | -1.7 | 1.5 | . | .
CCN(CC)c1ccc(N=Cc2ccc([N+](=O)[O-])o2)cc1 | 45.2* | 5.5 | 43.1* | 63.8* | 7.4 | 16.9 | 15.5 | HTRA1 inh conf=41.0*
Cc1cc(NS(=O)(=O)c2ccc(NC(=O)Cc3cccs3)cc2)no1 | . | . | 6.8 | -4.2 | . | . | .
Nc1ccc(Nc2ccccc2)c(S(=O)(=O)O)c1 | 63.0* | 22.4* | 60.2* | 57.6* | 10.2 | 7.7 | 43.9* | HTRA1 inh conf=15.0;BSA probe FL=-2.7;TCR-CD3 inh conf=8.7
O=C(NNC(=S)Nc1ccc(Cl)cc1Cl)c1ccncc1 | 10.9 | 3.1 | 9.0 | 6.3 | 7.1 | . | .
O=C(N/N=C/c1ccc(O)c(O)c1O)/C(=C/c1ccc([N+](=O)[O-])cc1)NC(=O)c1ccccc1 | 56.8* | 18.0 | 37.7* | 62.9* | 12.4 | 46.9* | 67.1*
Cc1ccc(S(=O)(=O)c2cc(Nc3ccccc3)ccc2O)cc1 | 19.3 | 1.8 | 18.8 | 15.9 | 12.6 | . | .
SMILES | ABHD4 inh | TCR-CD3 inh | pPAFAH FP inh | HTRA1 inhibitor | SIAE primary | pPAFAH confirm | mABHD4 conf | others
CCNc1ccc(Br)cc(C(=O)/C=C/c2ccc3c(c2)OCO3)c1=O | 38.1* | 6.8 | 47.6* | 52.0* | 11.5 | 17.4 | 45.5* | HTRA1 inh conf=27.1
Cc1cccc(NS(=O)(=O)c2csc(C(N)=O)c2)c1 | -4.9 | 3.4 | 1.7 | 6.7 | 3.4 | . | .
CCCCc1cc(=O)oc2cc(C)cc(OCC(=O)Nc3cccnc3)c12 | -5.9 | 4.9 | 5.5 | -8.1 | -12.1 | . | .
CN(C)c1ccc(O)c2c1CC1CC3[C@@H](N(C)C)C(=O)C(C(N)=O)=C(O)[C@]3(O)C(=O)C1=C2O (stereo partly drawn) | 76.9* | 45.9* | 53.4* | 29.2 | 25.0* | 8.0 | 44.0* | BSA probe FL=-7.0;TCR-CD3 inh conf=27.3*
CCOC(=O)c1ccc(NC(=O)CSc2nnc(-c3cc(-c4ccccc4)n[nH]3)n2N)cc1 | 2.1 | . | . | . | 3.9 | . | .
COc1cc([N+](=O)[O-])cc(/C=N/NC(=O)c2cc(-c3ccccc3)nc3ccccc23)c1O | 8.7 | 24.3* | 35.9* | 10.2 | -4.0 | 35.2* | . | BSA probe FL=9.8;TCR-CD3 inh conf=8.1
CN=c1scc(-c2cccs2)n1/N=C/c1ccc(O)c(O)c1O | 55.5* | 28.1* | 51.4* | 81.6* | 13.1 | 65.2* | 73.6* | HTRA1 inh conf=73.1*;BSA probe FL=-20.0;TCR-CD3 inh conf=22.5*
COC(=O)[C@H](CC(C)C)N(CCCc1cn(Cc2ccccc2)nn1)S(=O)(=O)c1ccc(F)cc1Br | -3.1 | . | . | . | -9.2 | . | .
Cc1c2ccccc2nc2c(F)c(NCCO)c(F)c(F)c12 | 58.4* | 15.7 | 37.1* | 66.8* | 15.8 | 13.8 | 51.8* | HTRA1 inh conf=27.6
S=c1[nH]nc(-c2ccc(Cl)cc2)n1/N=C/C=C/c1ccco1 | 31.0* | 0.4 | 39.3* | . | 9.6 | 13.1 | -1.6
NN1C(=O)/C(=C\c2ccco2)SC1=S | 41.5* | 20.4* | 41.6* | . | 10.9 | 1.7 | 0.8 | BSA probe FL=-0.1;TCR-CD3 inh conf=5.9

Source: PubChem (The Scripps Research Institute Molecular Screening Center)
